The text below walks through data of ChEMBL document CHEMBL5260830, “Breakthroughs in neuroactive steroid drug discovery” (Bioorg Med Chem Lett, 2018).

Structures are written as SMILES.

The target of series [1] is GABA-A receptor; anion channel. Briefly: Displacement of [35S]-TBPS GABAA receptor in Wistar rat brain membrane incubated for 60 mins by competitive binding assay. The class given is cell membranes.
Series [2] addresses GABA-A receptor; anion channel. Kind of series: Displacement of [35S]-TBPS from rat synaptosomes GABAA receptor incubated for 90 mins by liquid scintillation counting method. The class given is subcellular, Synaptosome. (In general: Displacement assays read how much labelled ligand stays bound in the presence of the test substance.)
The target of series [3] is Glutamate NMDA receptor; GRIN1/GRIN2B (Homo sapiens, UniProt Q05586+Q13224). Kind of series: Inhibition of GluN1/GluN2B NMDA receptor (unknown origin) expressed in HEK293 cells. The class given is cell-based. The procedure, abridged:
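Potency measured in HEK293 cells transfected with rat GluN1 and GluN2B subunits.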

The species named for a further series is Mus musculus. Briefly: Anticonvulsant activity in 6-Hz induced seizure mouse model assessed as protection against 6-Hz induced seizure. The class given is functional. Put shortly:
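Tonic currents recorded from voltage-clamped ([…]) dentate gyrus granule cells of wild-type female mice. Value is fold potentiation of the mean normalized tonic response to 1 µM GABA, from four to eight cells per steroid and concentration. Anticonvulsant ED50 determined in the mouse 6-Hz psychomotor seizure model.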

For series [4], the target named is GABA-A receptor; anion channel (Homo sapiens) (UniProt P14867+P47870+P18507+P28472+P48169+Q99928+Q9UN88+P34903+O00591+O14764+Q8N1C3+P18505+P78334+P47869+P31644+Q16445). Kind of series: Potentiation of NAS mediated GABA (unknown origin) tonic effect assessed as fold potentiation. The class given is protein-complex assay. Conditions: filed as activator.
Series [5] is described as follows: Permeability coefficient across apical to basolateral side in human Caco-2 cells at pH 7.4. The class given is ADME, cell-based. Conditions: Caco-2, pH 7.4, read-out: permeability.
Series [6] can be described thus: Permeability coefficient across apical to basolateral side in human Caco-2 cells assessed as drug recovery at pH 7.4. The class given is ADME, cell-based. Conditions: Caco-2, pH 7.4, read-out: Drug recovery.

Chain of Glutamate NMDA receptor; GRIN1/GRIN2B (Q13224 whole entry, other chains not shown): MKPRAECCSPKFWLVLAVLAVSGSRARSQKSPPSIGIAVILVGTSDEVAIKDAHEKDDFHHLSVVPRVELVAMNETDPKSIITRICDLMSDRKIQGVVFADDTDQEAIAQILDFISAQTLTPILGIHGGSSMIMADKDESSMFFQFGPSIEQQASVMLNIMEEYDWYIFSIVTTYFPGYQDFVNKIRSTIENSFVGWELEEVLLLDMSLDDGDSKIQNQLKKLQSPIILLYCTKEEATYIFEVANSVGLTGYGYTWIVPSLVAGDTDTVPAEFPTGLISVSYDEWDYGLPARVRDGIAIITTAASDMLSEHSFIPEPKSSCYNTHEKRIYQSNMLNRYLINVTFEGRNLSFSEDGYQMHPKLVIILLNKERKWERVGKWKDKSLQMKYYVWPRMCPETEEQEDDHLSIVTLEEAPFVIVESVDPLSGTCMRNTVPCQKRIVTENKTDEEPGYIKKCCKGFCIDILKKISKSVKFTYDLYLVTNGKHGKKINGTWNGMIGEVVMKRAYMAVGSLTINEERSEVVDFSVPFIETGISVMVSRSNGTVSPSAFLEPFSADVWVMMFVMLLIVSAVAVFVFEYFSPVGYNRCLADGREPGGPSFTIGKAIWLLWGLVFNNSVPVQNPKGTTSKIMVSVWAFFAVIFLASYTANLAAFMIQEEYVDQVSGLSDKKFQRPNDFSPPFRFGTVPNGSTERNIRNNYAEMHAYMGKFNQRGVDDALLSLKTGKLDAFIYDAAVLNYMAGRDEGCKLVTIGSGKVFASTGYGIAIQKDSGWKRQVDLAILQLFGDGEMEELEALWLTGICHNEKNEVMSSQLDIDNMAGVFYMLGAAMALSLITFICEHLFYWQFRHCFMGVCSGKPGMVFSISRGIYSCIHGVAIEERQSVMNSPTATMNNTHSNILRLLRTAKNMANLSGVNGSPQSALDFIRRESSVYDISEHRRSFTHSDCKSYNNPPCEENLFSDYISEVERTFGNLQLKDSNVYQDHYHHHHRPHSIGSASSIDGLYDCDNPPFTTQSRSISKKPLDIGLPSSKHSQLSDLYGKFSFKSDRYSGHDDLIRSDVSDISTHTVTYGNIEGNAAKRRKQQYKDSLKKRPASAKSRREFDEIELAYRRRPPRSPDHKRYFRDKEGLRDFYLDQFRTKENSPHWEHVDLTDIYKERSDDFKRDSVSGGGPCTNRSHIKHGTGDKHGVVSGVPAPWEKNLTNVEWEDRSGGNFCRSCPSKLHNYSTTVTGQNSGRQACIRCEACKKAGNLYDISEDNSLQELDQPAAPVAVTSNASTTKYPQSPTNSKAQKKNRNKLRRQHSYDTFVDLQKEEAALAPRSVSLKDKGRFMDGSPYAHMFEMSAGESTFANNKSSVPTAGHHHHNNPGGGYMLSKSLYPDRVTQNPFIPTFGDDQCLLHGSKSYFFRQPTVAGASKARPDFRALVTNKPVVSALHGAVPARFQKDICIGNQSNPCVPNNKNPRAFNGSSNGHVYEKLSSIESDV

Turning to `CC(=O)[C@H]1CC[C@H]2[C@@H]3CC[C@H]4C[C@@H]5O[C@@H]5C[C@]4(C)[C@H]3CC[C@]12C`, in series [1], the IC50 worked out at 255 nM. This lies in the sub-micromolar range.

For `CC(=O)[C@H]1CC[C@H]2[C@@H]3CC[C@H]4C[C@H](O)C[C@H]5O[C@H](C[C@]12C)[C@@H]3[C@]45C`, the IC50 in series [2] was 93 nM.

Turning to `C[C@@]12CCC[C@H]1[C@@H]1CC[C@@H]3C[C@H](NC(=O)CC(=O)O)CC[C@]3(C)[C@H]1CC2`, in series [3], the IC50 turned out to be 15400 nM. Take `CC(=O)[C@H]1CC[C@H]2[C@@H]3CC[C@H]4C[C@@H](O)CC[C@]4(C)[C@H]3CC[C@]12C` [SEPRANOLONE]: the ED50 in the series filed under Mus musculus was > 100 mg/kg. The fold change (FC) in series [4] worked out at 0.76. Turning to `C[C@@]12CCC[C@H]1[C@@H]1CC[C@@H]3C[C@H](NC(=O)[C@@H](N)CC(=O)O)CC[C@]3(C)[C@H]1CC2`, the Papp A→B in series [5] was found to be 0.22 ×10⁻⁶ cm/s. Moreover, in series [6], the recovery was < 50%. The compound also showed an IC50 in series [3] of 1000 nM.

Consider `CC(=O)[C@H]1CC[C@H]2[C@@H]3CC[C@@H]4C[C@H](OC(=O)[C@@H](N)CCC(=O)O)CC[C@]4(C)[C@H]3CC[C@]12C`, for which the concentration for half-maximal inhibition (IC50) in series [3] amounted to 51700 nM. On to `COCC(=O)[C@H]1CC[C@H]2[C@@H]3CC[C@H]4C[C@@H]5O[C@@H]5C[C@]4(C)[C@H]3CC[C@]12C`, for which the IC50 in series [1] was 625 nM. Consider `C[C@@]12CCC[C@H]1[C@@H]1CC[C@@H]3C[C@H](NC(=O)[C@@H](N)CCC(=O)O)CC[C@]3(C)[C@H]1CC2`, for which the Papp A→B in series [5] was 0.22 ×10⁻⁶ cm/s. In series [6], the recovery was < 50%. The compound also displayed a 50% inhibitory concentration (IC50) in series [3] of 1400 nM. Take `CC(=O)[C@H]1CC[C@H]2[C@@H]3CC[C@@H]4C[C@H](O)CC[C@]4(C)[C@H]3CC[C@]12C` [ELTANOLONE]: the 50% effective dose (ED50) in the series filed under Mus musculus is 7.7 mg/kg. In addition, the fold change (FC) in series [4] worked out at 2.24. For `CC(=O)[C@H]1CC[C@H]2[C@@H]3CC[C@H]4C[C@H](O)CC[C@]4(C)[C@H]3C(=O)C[C@]12C` [ALFAXALONE], the ED50 in the series listed under Mus musculus is 8.8 mg/kg. The fold change (FC) in series [4] worked out at 1.98. As for `CC(=O)[C@H]1CC[C@H]2[C@@H]3CC[C@H]4C[C@H](O)CC[C@]4(C)[C@H]3CC[C@]12C` [BREXANOLONE], the ED50 in the series listed under Mus musculus is 4.2 mg/kg. In series [2], this compound came in with an IC50 of 86 nM. Further, the fold change (FC) in series [4] is 4.36. For `C[C@]12CC[C@@H](O)C[C@@H]1CC[C@@H]1[C@@H]2CC[C@]2(C)[C@@H](C(=O)CO)CC[C@@H]12`, in the series listed under Mus musculus, the ED50 worked out at 5 mg/kg. The fold change (FC) in series [4] turned out to be 3.52. For the compound `CC(=O)[C@H]1CC[C@H]2[C@@H]3CCC4=C[C@H](O)C[C@@H]5O[C@H](C[C@]12C)[C@@H]3[C@]45C`, the half-inhibitory concentration (IC50) in series [2] is 72 nM. Turning to `COCCC(CO)(CCOC)C(=O)[C@H]1CC[C@H]2[C@@H]3CC[C@H]4C[C@@H]5O[C@@H]5C[C@]4(C)[C@H]3CC[C@]12C`, the IC50 in series [1] was found to be 5000 nM. This counts as single-digit micromolar. Consider `C[C@@]12CCC[C@H]1[C@@H]1CC[C@@H]3C[C@H](NC(=O)O)CC[C@]3(C)[C@H]1CC2`, for which, in series [3], the midpoint of inhibition, the IC50, lay at 21700 nM. In the case of `CC(=O)[C@H]1CC[C@H]2[C@@H]3CC[C@@H]4C[C@H](O)C[C@@H]5O[C@H](C[C@]12C)[C@@H]3[C@]45C`, the IC50 in series [2] stood at 490 nM. That is a sub-micromolar value. Still for that read-out and setting: the result for `CC(=O)[C@H]1CC[C@H]2[C@@H]3C[C@H]4OC[C@@]5(CC[C@@H](O)CC45)[C@H]3CC[C@]12C` (some centres not stated) reads 141 nM.

One may read the IC50 as the concentration at which inhibition is half-maximal. A higher IC50 goes with weaker potency in that assay. By ED50 is commonly meant the dose that gives a 50% effect, or the effect in half of the subjects.
